Laboratory results published in ChEMBL document CHEMBL3425427, “Pyrido[4,3-e][1,2,4]triazolo[4,3-a]pyrazines as Selective, Brain Penetrant Phosphodiesterase 2 (PDE2) Inhibitors” (ACS Med Chem Lett, 2015).
In brackets after ≈: the same amount, converted by molar mass.

How the values were obtained:
[1] = molecular target: T1, cAMP and cAMP-inhibited cGMP 3',5'-cyclic phosphodiesterase 10A (Rattus norvegicus, UniProt Q9QYJ6); assay: Inhibition of 6-His-tagged rat recombinant PDE10A expressed in Sf9 cells using [3H]cAMP incubated for 60 mins by scintillation proximity assay
T1 sequence (Q9QYJ6 whole entry): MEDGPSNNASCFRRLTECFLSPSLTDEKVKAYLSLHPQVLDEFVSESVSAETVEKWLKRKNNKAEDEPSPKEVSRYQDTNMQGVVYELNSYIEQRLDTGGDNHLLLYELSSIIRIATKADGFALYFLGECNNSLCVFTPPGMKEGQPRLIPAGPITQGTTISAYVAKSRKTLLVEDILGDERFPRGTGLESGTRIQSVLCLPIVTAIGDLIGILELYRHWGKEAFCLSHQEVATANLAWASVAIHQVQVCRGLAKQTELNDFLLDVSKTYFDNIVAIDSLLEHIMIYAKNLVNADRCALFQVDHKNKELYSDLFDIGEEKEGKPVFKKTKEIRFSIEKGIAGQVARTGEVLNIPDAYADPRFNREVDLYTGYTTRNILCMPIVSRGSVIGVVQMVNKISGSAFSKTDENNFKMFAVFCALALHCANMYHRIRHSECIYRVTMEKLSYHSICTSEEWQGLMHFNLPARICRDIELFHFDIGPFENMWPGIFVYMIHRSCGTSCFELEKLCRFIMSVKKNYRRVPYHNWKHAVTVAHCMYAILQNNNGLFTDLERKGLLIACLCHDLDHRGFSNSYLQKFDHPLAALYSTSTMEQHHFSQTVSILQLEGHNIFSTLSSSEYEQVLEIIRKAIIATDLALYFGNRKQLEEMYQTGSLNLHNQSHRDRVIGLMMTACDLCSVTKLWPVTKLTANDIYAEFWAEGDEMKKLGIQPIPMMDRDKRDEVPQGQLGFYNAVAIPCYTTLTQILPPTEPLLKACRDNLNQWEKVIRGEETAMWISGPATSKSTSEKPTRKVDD

[2] = Drug metabolism in human liver microsomes at 1 uM incubated for 15 mins at 37 degC; type: ADME; conditions: read-out: Drug metabolism
In short: (§1)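 Compound at 1 μM incubated 15 min at 37 °C with human or rat liver microsomes; read-out is percent metabolized.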

[3] = Drug metabolism in rat liver microsomes at 1 uM incubated for 15 mins at 37 degC; type: ADME; conditions: read-out: Drug metabolism; in short: as §1
[4] = molecular target: cGMP-specific 3',5'-cyclic phosphodiesterase (Homo sapiens, UniProt O76074); assay: Inhibition of 6-His-tagged human recombinant PDE5A3 expressed in Sf9 cells by scintillation proximity assay
[5] = Half life in Sprague-Dawley rat at 10 mg/kg, po; type: ADME, organism-based; parameters: dose 10 mg/kg, route oral; conditions: in vivo
In short: (§2)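 Male Sprague-Dawley rats, fed; n = 3 per time point. Dosed 2.5 mg/kg i.v. or 10 mg/kg p.o.; plasma PK parameters derived from both routes.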

CYP1A2 = molecular target: T2, CYP1A2 (Homo sapiens, UniProt P05177); assay: Inhibition of CYP1A2 (unknown origin) at 5 uM; type: ADME
T2 sequence (P05177 whole entry): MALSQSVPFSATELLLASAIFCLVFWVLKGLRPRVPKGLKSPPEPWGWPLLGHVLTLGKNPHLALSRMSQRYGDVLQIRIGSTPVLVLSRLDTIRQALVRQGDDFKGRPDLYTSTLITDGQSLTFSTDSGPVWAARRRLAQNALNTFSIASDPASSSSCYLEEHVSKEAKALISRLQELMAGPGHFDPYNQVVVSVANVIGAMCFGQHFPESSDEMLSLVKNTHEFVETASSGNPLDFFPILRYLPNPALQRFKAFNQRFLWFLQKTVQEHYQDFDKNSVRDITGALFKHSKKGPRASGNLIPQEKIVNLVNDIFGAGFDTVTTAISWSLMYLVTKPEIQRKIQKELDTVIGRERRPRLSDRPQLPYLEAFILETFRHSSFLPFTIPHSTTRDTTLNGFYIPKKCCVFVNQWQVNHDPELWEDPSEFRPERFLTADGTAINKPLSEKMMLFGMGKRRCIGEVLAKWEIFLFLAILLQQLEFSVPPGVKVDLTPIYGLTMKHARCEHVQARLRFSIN

[6] = Drug formulatability in 20% HPbetaCD at pH >3.5 buffer; type: physicochemical; conditions: 20% HPbetaCD in buffer at pH >3.5; read-out: Activity
[7] = molecular target: Dual 3',5'-cyclic-AMP and -GMP phosphodiesterase 11A (Homo sapiens, UniProt Q9HCR9); assay: Inhibition of full length human PDE11A4 expressed in HEK cells by scintillation proximity assay; parameters: species or system HEK293
Dual 3',5'-cyclic-AMP and -GMP phosphodiesterase 11A, sequence (Q9HCR9 whole entry): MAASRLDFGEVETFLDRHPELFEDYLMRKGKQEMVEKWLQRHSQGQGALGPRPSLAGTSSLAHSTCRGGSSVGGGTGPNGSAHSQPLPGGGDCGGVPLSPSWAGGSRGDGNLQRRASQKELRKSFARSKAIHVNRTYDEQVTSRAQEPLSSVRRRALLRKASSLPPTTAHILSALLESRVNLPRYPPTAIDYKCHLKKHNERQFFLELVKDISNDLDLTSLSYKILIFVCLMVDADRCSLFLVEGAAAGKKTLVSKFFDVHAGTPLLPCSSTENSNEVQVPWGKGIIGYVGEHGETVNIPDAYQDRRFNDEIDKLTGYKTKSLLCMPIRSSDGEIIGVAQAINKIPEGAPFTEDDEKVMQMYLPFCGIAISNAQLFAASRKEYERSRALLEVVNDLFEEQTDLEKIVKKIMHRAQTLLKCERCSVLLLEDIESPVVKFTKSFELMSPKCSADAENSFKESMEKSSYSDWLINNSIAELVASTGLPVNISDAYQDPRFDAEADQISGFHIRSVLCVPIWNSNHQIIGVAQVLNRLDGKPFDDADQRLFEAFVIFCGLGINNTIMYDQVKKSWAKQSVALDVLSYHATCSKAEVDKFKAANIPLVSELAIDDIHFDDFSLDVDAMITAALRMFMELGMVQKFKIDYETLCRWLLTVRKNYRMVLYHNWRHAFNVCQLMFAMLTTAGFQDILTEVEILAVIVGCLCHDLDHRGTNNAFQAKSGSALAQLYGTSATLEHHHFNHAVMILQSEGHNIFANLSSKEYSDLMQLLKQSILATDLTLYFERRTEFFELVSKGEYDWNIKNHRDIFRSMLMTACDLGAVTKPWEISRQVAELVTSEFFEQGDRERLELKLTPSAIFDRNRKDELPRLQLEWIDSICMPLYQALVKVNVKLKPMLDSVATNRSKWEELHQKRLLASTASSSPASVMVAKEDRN

[8] = molecular target: High affinity 3',5'-cyclic-AMP phosphodiesterase 7A (Homo sapiens, UniProt Q13946); assay: Inhibition of 6-His-tagged human recombinant PDE7A1 expressed in Sf9 cells by scintillation proximity assay
CYP2C19 = CYP2C19 (Homo sapiens, UniProt P33261); assay: Inhibition of CYP2C19 (unknown origin) at 5 uM; type: ADME
CYP2C19, sequence (P33261 whole entry): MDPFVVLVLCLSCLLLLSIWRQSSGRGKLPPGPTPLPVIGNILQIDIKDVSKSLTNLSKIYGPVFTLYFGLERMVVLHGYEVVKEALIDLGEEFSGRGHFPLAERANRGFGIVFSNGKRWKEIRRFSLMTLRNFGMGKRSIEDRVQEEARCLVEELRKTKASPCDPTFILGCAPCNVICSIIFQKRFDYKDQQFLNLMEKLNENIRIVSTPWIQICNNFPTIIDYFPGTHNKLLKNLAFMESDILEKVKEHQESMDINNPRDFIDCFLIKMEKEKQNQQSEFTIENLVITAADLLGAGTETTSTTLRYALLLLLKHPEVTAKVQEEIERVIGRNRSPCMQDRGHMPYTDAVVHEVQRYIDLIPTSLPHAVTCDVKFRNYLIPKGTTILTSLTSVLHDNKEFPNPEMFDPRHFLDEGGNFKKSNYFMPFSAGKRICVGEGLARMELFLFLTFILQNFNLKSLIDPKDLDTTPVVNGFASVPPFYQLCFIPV

[9] = Solubility in pH 3.9 buffer with 20% HPbetaCD; type: physicochemical
[10] = Tmax in Sprague-Dawley rat at 10 mg/kg, po; type: ADME, organism-based; parameters: dose 10 mg/kg, route oral; conditions: in vivo; in short: as §2
[11] = Solubility in pH 7.4 buffer; type: physicochemical
[12] = molecular target: High affinity cGMP-specific 3',5'-cyclic phosphodiesterase 9A (Homo sapiens, UniProt O76083); assay: Inhibition of 6-His-tagged human recombinant PDE9A1 expressed in Sf9 cells by scintillation proximity assay
High affinity cGMP-specific 3',5'-cyclic phosphodiesterase 9A, sequence (O76083 whole entry): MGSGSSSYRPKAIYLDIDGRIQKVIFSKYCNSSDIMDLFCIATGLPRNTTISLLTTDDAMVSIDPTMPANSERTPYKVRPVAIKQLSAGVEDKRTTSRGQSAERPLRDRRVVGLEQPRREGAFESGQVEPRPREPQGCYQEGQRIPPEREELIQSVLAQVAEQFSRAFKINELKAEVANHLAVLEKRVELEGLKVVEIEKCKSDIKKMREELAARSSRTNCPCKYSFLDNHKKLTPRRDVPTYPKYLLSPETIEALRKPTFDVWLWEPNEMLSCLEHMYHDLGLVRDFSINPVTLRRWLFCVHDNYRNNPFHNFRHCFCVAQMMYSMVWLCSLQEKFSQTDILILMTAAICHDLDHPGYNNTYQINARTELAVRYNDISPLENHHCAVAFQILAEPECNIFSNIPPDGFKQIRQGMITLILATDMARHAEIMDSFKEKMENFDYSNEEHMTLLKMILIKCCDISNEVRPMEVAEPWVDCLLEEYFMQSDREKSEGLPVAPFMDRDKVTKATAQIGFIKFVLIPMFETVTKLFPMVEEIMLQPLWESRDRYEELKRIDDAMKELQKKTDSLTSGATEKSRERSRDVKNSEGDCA

Salmonella typhimurium = assay: Genotoxicity in Salmonella typhimurium at 125 ug/ml by AMES-2 test; type: toxicity, organism-based; conditions: salmonella enterica subsp. enterica serovar typhimurium
In short: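 Colorimetric AMESII bacterial mutagenicity kit, adapted; compound tested at 125 μg/mL.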

CYP3A4 = CYP3A4 (Homo sapiens, UniProt P08684); assay: Inhibition of CYP3A4 (unknown origin) at 5 uM; type: ADME
CYP3A4, sequence (P08684 whole entry): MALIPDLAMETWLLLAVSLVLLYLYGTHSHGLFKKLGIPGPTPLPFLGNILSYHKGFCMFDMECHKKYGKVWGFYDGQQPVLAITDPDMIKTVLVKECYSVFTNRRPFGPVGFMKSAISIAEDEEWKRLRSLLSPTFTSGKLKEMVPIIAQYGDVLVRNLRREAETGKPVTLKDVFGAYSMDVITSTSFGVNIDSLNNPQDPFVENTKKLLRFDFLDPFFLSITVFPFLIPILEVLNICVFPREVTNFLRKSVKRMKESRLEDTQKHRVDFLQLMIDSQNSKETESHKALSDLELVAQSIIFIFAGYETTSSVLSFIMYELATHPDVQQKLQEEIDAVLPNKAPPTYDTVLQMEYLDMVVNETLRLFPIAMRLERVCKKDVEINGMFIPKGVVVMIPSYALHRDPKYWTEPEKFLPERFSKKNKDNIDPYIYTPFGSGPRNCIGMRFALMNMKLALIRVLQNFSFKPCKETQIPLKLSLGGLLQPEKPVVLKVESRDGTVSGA

[13] = Ratio of drug level in brain to plasma of Sprague-Dawley rat at 10 mg/kg, sc after 1 hr; type: ADME, organism-based; parameters: dose 10 mg/kg, route subcutaneous; conditions: read-out: BPR
In short: (§3)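 Fed male Sprague-Dawley rats, n = 2 per time point, given 10 mg/kg s.c. in 20% HPβCD at pH 3.5−4. Brain and plasma levels taken 1 h after dosing; brain-to-plasma ratio computed from these.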

[14] = molecular target: cGMP-inhibited 3',5'-cyclic phosphodiesterase 3B (Homo sapiens, UniProt Q13370); assay: Inhibition of human PDE3B by scintillation proximity assay
[15] = Apparent volume of distribution in Sprague-Dawley rat at 2.5 mg/kg, iv; type: ADME, organism-based; parameters: dose 2.5 mg/kg, route intravenous; conditions: in vivo, read-out: Vz; in short: as §2
[16] = Half life in Sprague-Dawley rat at 2.5 mg/kg, iv; type: ADME, organism-based; parameters: dose 2.5 mg/kg, route intravenous; conditions: in vivo; in short: as §2
[17] = Dissociation constant, pKa of the compound at 25 degC by potentiometric titration method; type: physicochemical
[18] = Kinetic solubility in pH 7.4 buffer incubated for 4 hrs; type: physicochemical; conditions: read-out: Kinetic_solubility
[19] = Drug level in Sprague-Dawley rat brain homogenates at 10 mg/kg, sc after 1 hr; type: ADME, organism-based; parameters: dose 10 mg/kg, route subcutaneous; conditions: read-out: Drug uptake; in short: as §3
[20] = AUC (0 to infinity) in Sprague-Dawley rat at 10 mg/kg, po; type: ADME, organism-based; parameters: time infinity, dose 10 mg/kg, route oral; conditions: plasma
[21] = molecular target: Dual specificity calcium/calmodulin-dependent 3',5'-cyclic nucleotide phosphodiesterase 1A (Homo sapiens, UniProt P54750); assay: Inhibition of human PDE1A by scintillation proximity assay
Dual specificity calcium/calmodulin-dependent 3',5'-cyclic nucleotide phosphodiesterase 1A, sequence (P54750 whole entry): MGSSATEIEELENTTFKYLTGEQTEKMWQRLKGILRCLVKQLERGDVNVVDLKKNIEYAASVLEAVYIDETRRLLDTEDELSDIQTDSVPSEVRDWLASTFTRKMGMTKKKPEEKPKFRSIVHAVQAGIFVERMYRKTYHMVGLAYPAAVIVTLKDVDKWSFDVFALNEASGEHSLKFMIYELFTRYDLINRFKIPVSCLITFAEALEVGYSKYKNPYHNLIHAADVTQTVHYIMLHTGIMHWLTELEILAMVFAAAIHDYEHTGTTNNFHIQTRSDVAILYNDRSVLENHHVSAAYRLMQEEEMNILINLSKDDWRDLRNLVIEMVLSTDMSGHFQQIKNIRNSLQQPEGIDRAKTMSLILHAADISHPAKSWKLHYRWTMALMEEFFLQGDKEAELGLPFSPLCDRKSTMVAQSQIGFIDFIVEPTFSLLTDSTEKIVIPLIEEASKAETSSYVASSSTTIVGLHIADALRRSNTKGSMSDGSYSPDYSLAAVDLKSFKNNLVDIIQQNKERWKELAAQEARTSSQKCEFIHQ

CYP2D6 = CYP2D6 (Homo sapiens, UniProt P10635); assay: Inhibition of CYP2D6 (unknown origin) at 5 uM; type: ADME
CYP2D6, sequence (P10635 whole entry): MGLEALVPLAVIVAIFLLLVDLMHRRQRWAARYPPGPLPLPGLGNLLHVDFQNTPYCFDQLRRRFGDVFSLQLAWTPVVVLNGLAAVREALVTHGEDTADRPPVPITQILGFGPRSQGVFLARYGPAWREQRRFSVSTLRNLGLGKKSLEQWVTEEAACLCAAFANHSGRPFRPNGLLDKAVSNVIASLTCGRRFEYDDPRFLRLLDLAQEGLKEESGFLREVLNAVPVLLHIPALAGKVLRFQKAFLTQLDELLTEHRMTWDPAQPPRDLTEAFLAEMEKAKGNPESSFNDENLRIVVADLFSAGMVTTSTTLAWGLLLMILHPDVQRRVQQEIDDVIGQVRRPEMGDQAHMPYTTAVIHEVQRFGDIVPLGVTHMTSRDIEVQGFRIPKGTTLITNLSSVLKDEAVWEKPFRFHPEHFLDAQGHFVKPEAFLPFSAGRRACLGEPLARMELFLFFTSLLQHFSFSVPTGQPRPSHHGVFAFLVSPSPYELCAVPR

[22] = Volume of distribution at steady state in Sprague-Dawley rat at 2.5 mg/kg, iv; type: ADME, organism-based; parameters: dose 2.5 mg/kg, route intravenous; conditions: in vivo, read-out: Vdss; in short: as §2
Rattus norvegicus = assay: In vivo PDE2 occupancy in Wistar rat assessed as inhibition of specific binding of [3H]-4-((1-(5-butoxypyridin-3-yl)-4-methyl-[1,2,4]triazolo[4,3-a]quinoxalin-8-yl)methyl)morpholine radiotracer and pre-treated with 2.5 mg/kg, sc PDE10 inhibitor MP10
[23] = Oral bioavailability in Sprague-Dawley rat at 10 mg/kg; type: ADME, organism-based; conditions: in vivo; in short: as §2
Phosphodiesterase 6 = assay: Inhibition of human PDE6AB by scintillation proximity assay; type: protein assay
[24] = AUC (0 to infinity) in Sprague-Dawley rat at 2.5 mg/kg, iv; type: ADME, organism-based; parameters: dose 2.5 mg/kg, route intravenous, time infinity; conditions: plasma
[25] = Dissociation constant, pKa of the compound; type: physicochemical
CYP2C9 = CYP2C9 (Homo sapiens, UniProt P11712); assay: Inhibition of CYP2C9 (unknown origin) at 5 uM; type: ADME
CYP2C9, sequence (P11712 whole entry): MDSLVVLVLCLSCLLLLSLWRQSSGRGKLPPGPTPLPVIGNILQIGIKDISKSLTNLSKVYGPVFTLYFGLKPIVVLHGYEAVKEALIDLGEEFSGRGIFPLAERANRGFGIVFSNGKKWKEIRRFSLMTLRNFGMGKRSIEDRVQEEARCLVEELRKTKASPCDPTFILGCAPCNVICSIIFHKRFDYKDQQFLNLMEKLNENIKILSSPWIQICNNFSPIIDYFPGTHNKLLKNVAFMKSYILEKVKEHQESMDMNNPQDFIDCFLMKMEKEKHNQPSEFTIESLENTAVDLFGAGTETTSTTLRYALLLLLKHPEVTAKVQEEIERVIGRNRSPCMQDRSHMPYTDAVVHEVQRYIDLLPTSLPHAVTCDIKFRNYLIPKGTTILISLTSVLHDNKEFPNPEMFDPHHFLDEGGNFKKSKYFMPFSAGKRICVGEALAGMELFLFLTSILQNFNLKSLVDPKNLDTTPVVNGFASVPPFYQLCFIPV

[26] = Cmax in Sprague-Dawley rat at 10 mg/kg, po; type: ADME, organism-based; parameters: dose 10 mg/kg, route oral; conditions: in vivo; in short: as §2
[27] = molecular target: 3',5'-cyclic-AMP phosphodiesterase 4D (Homo sapiens, UniProt Q08499); assay: Inhibition of 6-His-tagged human recombinant PDE4D3 expressed in Sf9 cells by scintillation proximity assay
3',5'-cyclic-AMP phosphodiesterase 4D, sequence (Q08499 whole entry): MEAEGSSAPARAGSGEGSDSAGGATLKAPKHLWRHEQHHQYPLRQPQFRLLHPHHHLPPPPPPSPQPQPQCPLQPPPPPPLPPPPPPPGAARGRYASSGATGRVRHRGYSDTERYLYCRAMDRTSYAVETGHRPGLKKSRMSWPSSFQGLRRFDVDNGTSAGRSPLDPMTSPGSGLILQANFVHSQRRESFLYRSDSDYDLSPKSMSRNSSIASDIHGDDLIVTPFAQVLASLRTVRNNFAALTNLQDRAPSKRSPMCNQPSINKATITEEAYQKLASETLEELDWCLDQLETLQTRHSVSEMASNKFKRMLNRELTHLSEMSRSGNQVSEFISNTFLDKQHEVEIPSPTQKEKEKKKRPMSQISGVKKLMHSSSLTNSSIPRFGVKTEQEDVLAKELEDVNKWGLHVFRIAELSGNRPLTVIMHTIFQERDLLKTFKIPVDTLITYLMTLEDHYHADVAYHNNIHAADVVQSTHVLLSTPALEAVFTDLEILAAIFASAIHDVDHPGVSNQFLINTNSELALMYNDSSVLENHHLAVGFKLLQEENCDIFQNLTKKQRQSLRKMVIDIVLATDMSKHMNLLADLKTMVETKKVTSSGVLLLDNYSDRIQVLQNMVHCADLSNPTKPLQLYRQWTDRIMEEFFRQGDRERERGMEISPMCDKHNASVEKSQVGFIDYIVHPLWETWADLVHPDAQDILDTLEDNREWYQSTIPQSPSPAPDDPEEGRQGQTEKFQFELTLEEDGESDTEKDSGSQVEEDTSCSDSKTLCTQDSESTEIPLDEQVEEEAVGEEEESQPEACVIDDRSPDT

[28] = Clearance in Sprague-Dawley rat at 2.5 mg/kg, iv; type: ADME, organism-based; parameters: dose 2.5 mg/kg, route intravenous; conditions: in vivo; in short: as §2
[29] = Initial plasma concentration in Sprague-Dawley rat at 2.5 mg/kg, iv; type: ADME, organism-based; parameters: dose 2.5 mg/kg, route intravenous; in short: as §2
[30] = Unbound fraction in Sprague-Dawley rat brain homogenates at 10 mg/kg, sc after 5 hrs at 37 degC by rapid equilibrium dialysis; type: ADME, organism-based; parameters: dose 10 mg/kg, route subcutaneous; conditions: brain homogenate
In short: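 Unbound fraction measured in rat brain homogenate by rapid equilibrium dialysis, 5 h incubation at 37 °C.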

Question: For `Cc1nc2ccncc2n2c(-c3cc(COC(C)C)ccc3Cl)nnc12`, which IC50 [1] is on record?
Answer: 6.03 µM

Question: What about the metabolised at 0.25 h, 1 µM [2] of the same compound?
Answer: 57%

Question: What about the metabolised at 0.25 h, 1 µM [3] of the same compound?
Answer: 98%

Question: With `Cc1nc2ccncc2n2c(-c3cc(OC(F)(F)F)ccc3Cl)nnc12` as the compound, how does the IC50 [1] read?
Answer: 8.91 µM

Question: What about the metabolised at 0.25 h, 1 µM [2] of the same compound?
Answer: 3%

Question: And the metabolised at 0.25 h, 1 µM [3]?
Answer: 11%

Question: For `Cc1nc2ccncc2n2c(-c3cc(N4CCOCC4)ccc3Cl)nnc12`, which IC50 [1] is on record?
Answer: > 10 µM

Question: What about the metabolised at 0.25 h, 1 µM [2] of the same compound?
Answer: 14%

Question: And the metabolised at 0.25 h, 1 µM [3]?
Answer: 53%

Question: Which results are given for `Cc1nc2ccncc2n2c(-c3ccccc3Cl)nnc12`?
Answer: IC50 [4]: > 10 µM; half-life [5]: 2.36 h; inhibition at 5 µM (CYP1A2): < 50%; solubility [6]: 4000 µg/mL (≈ 13.5 mM); IC50 [7]: 6.92 µM; IC50 [8]: > 10 µM; inhibition at 5 µM (CYP2C19): < 50%; solubility [9]: 4000 µg/mL (≈ 13.5 mM); Tmax [10]: 1.17 h; metabolised at 0.25 h, 1 µM [2]: 7%; solubility [11]: > 1000 µM; IC50 [12]: > 10 µM; Activity (Salmonella typhimurium): Non-toxic; inhibition at 5 µM (CYP3A4): < 50%; Kp at 1 h [13]: 0.65; IC50 [14]: > 10 µM; Vd [15]: 1.61 L/kg; half-life [16]: 0.47 h; pKa [17]: 2.7; solubility kinetic at 4 h [18]: > 1000 µM; concentration at 1 h [19]: 2730 ng/g; AUC(0-inf) [20]: 4230 ng·h/mL; IC50 [21]: > 10 µM; inhibition at 5 µM (CYP2D6): < 50%; Vd [22]: 1.02 L/kg; ED50 (Rattus norvegicus): 21 mg/kg; metabolised at 0.25 h, 1 µM [3]: 13%; bioavailability [23]: 100%; IC50 (Phosphodiesterase 6): > 10 µM; AUC(0-inf) [24]: 1040 ng·h/mL; pKa [25]: 2.7; inhibition at 5 µM (CYP2C9): < 50%; Cmax [26]: 997 ng/mL; IC50 [27]: 5.89 µM; clearance [28]: 38.7 mL/min/kg; C0 [29]: 3020 ng/mL; fraction unbound at 5 h [30]: > 0.3

Question: With `COCCOc1ccc(Cl)c(-c2nnc3c(C)nc4ccncc4n23)c1` as the compound, how does the IC50 [1] read?
Answer: 9.12 µM

Question: And the metabolised at 0.25 h, 1 µM [2]?
Answer: 5%

Question: And the Kp at 1 h [13]?
Answer: 0.44

Question: What about the concentration at 1 h [19] of the same compound?
Answer: 801 ng/g

Question: And the metabolised at 0.25 h, 1 µM [3]?
Answer: 18%

Question: What about the fraction unbound at 5 h [30] of the same compound?
Answer: 0.17
